Test results published in ChEMBL document CHEMBL4304739, “Discovery of 3-(Indol-5-yl)-indazole Derivatives as Novel Myeloid Differentiation Protein 2/Toll-like Receptor 4 Antagonists for Treatment of Acute Lung Injury” (J Med Chem, 2019).
The source made the active and inactive calls. The calls are words filed in the database; no cut-off is given here.

Experiments:
Peritoneal macrophage = assay: Cytotoxicity against ICR mouse peritoneal macrophages assessed as reduction in cell viability at 10 uM measured after 24 hrs by MTT assay; type: cell-based
Summary of the method: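 Peritoneal macrophages from ICR mice, 2.0×10^4 cells/well in DMEM with 10% FBS. Cells exposed to compound for 24 h, then MTT (5 mg/ml in 0.9% NaCl) added for 4 h at 37 °C in 5% CO2. Absorbance read at 490 nm; final DMSO 0.1%.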

[1] = biological target: T1, Toll-like receptor 4/Ly96 (Mus musculus, UniProt Q9JHF9+Q9QUK6); assay: Inhibition of MD2-TLR4 protein-protein interaction in ICR mouse peritoneal macrophages assessed as reduction in LPS-induced IL-6 production preincubated for 2 hrs followed by LPS-stimulation and measured after 22 hrs by ELISA
T1 sequence (Q9QUK6 whole entry): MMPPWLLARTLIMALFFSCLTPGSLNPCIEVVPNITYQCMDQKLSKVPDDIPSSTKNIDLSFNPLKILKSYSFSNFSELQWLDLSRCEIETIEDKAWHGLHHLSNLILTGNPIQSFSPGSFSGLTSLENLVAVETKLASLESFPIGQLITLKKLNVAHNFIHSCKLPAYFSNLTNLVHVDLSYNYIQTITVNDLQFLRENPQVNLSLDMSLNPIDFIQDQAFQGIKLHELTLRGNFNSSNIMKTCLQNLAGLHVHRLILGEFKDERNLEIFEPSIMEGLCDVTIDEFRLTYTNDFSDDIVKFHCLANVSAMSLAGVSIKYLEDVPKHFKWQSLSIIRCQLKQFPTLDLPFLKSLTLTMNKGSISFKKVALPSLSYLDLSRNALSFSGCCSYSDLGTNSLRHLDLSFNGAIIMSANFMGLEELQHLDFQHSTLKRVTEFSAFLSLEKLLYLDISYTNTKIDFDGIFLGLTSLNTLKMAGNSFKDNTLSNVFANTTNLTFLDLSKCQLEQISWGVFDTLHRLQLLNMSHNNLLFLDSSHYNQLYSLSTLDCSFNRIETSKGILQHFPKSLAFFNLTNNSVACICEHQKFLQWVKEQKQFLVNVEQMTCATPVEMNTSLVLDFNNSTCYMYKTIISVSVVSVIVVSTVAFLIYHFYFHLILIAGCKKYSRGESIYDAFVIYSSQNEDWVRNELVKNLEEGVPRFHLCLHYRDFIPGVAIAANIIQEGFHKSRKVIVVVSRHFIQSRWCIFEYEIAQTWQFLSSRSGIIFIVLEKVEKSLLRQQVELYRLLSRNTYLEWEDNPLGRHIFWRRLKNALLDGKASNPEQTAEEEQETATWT
T1 sequence (Q9JHF9 whole entry): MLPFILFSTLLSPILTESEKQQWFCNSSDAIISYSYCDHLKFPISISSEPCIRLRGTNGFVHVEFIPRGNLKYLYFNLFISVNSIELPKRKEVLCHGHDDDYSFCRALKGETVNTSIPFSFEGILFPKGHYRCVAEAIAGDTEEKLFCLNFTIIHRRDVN

[2] = biological target: T1, Toll-like receptor 4/Ly96; assay: Inhibition of MD2-TLR4 protein-protein interaction in ICR mouse peritoneal macrophages assessed as reduction in LPS-induced TNFalpha production preincubated for 2 hrs followed by LPS-stimulation and measured after 22 hrs by ELISA
Mus musculus [3] = assay: Antiinflammatory activity in LPS-induced C57BL/6 mouse model of acute lung injury assessed as reduction in lung injury score at 10 mg/kg, iv pretreated for 15 mins followed by LPS stimulation and measured after 6 hrs; type: functional, organism-based
Summary of the method: (§1)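 Male C57BL/6 mice (18−22 g; n=8 per group). Compound in 0.1% CMC-Na given by tail vein injection 15 min before intraperitoneal LPS (20 mg/kg); controls received saline. Mice were sacrificed 6 h after LPS, and serum and lung tissue were collected.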

Mus musculus [4] = assay: Antiinflammatory activity in LPS-induced C57BL/6 mouse model of acute lung injury assessed as reduction in F4/80 positive macrophage at 10 mg/kg, iv pretreated for 15 mins followed by LPS stimulation and measured after 6 hrs by ABC/hematoxylin staining-based immunohistochemistry analysis; type: functional, organism-based; summary of the method: as §1

| Structure (SMILES) | Activity (Peritoneal macrophage) | further results |
| --- | --- | --- |
| O=C(Nc1ccc2[nH]nc(-c3ccc4c(ccn4CCO)c3)c2c1)c1c(Cl)cccc1Cl | Non-Toxic | IC50 [1]: 0.73 µM; IC50 [2]: 6.31 µM |
| O=C(Nc1ccc2[nH]nc(-c3ccc4c(ccn4CCO)c3)c2c1)c1ccccn1 | Non-Toxic | – |
| CC(=O)Nc1ccc2[nH]nc(-c3ccc4c(ccn4CCO)c3)c2c1 | Non-Toxic | – |
| CCC(=O)Nc1ccc2[nH]nc(-c3ccc4c(ccn4CCO)c3)c2c1 | Non-Toxic | – |
| O=C(Nc1ccc2[nH]nc(-c3ccc4c(ccn4CCO)c3)c2c1)c1ccc(F)cc1 | Non-Toxic | – |
| Cc1cccc(C(=O)Nc2ccc3[nH]nc(-c4ccc5c(ccn5CCO)c4)c3c2)c1 | Non-Toxic | – |
| O=C(Nc1ccc2c(c1)c(-c1ccc3[nH]ccc3c1)nn2Cc1ccccc1)c1c(Cl)cccc1Cl | Non-Toxic | – |
| O=[N+]([O-])c1ccc2[nH]nc(-c3ccc4c(ccn4CCO)c3)c2c1 | Non-Toxic | IC50 [1]: 0.84 µM; IC50 [2]: 6.99 µM |
| CCCn1c(-c2c[nH]c3ncccc23)nc2ccc(N3CCN(C)CC3)nc21 | – | Activity (Mus musculus [3]): Active; Activity (Mus musculus [4]): Active |
| O=C(CCCl)Nc1ccc2[nH]nc(-c3ccc4c(ccn4CCO)c3)c2c1 | Non-Toxic | IC50 [1]: 4.57 µM; IC50 [2]: 3.47 µM |
| Nc1ccc2[nH]nc(-c3ccc4c(ccn4CCO)c3)c2c1 | Non-Toxic | – |
| COc1cc(OC)cc(C(=O)Nc2ccc3[nH]nc(-c4ccc5c(ccn5CCO)c4)c3c2)c1 | Non-Toxic | – |
| O=C(Nc1ccc2[nH]nc(-c3ccc4c(ccn4CCO)c3)c2c1)c1cccc(Cl)c1 | Non-Toxic | – |
| O=C(Nc1ccc2[nH]nc(-c3ccc4c(ccn4CCO)c3)c2c1)c1ccc(Cl)cc1 | Non-Toxic | – |
| Cc1cccc(C(=O)Nc2ccc3[nH]nc(-c4ccc5c(ccn5CCO)c4)c3c2)n1 | Non-Toxic | – |
| O=C(/C=C/c1ccccc1)Nc1ccc2[nH]nc(-c3ccc4c(ccn4CCO)c3)c2c1 | Non-Toxic | – |
